Screening data from PubChem.
Most compounds without a hit are left out; they make up all but 1% or so of the library.
LYPLA1 inh = LYPLA1 (human) inhibition in PME1 counter-screen. O75608. recombinant LYPLA1, FP-Rh probe fluorescence polarization. inhibition, % at 5.9 µM. 320,000 compounds, 0.16% hits. AID 2174;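 active means inhibition above the mean of all tested compounds plus 3 SD, set per campaign, cut at about 14% in these data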;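 further: inhibitors block serine hydrolase probe labeling of LYPLA1 so polarization falls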
PREPL inh = inhibits the human prolyl oligopeptidase-like enzyme | Q4J6C6 | recombinant PREPL, fluorescence polarization activity-based probe | inhibition, % at 5.96 µM | 320,000 compounds, 0.68% hits | AID 2751; in the data active means inhibition above about 43%
proCasp7 act = activates human procaspase-7, counter-screen for procaspase-3 activators; AID 463210; activation, % at 8.5 µM; P55210; 330,000 compounds, 0.093% hits; recombinant procaspase-7, Ac-DEVD-pNA absorbance 405 nm; D23A/D198A/D206A triple mutant, cannot self-cleave; scale: DMSO 0, 5 µM enzyme 100;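 active means percent activation above the screen-wide mean plus 3 SD, cut at about 25% in these data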
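Detection: p-Nitroaniline absorbance at 405 nm, read at 0 and 120 min; system: Uncleavable procaspase-7 mutant enzyme; evaluation: % activation from two-timepoint absorbance difference, scaled to controls; times: 1 h enzyme–compound preincubation and 2 h substrate reaction, both 25 °C; buffer or medium: Zinc-free HEPES pH 7.4 with 300 mM NaCl, 0.01% Triton X-100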
proCasp3 act = activates human procaspase-3; AID 463141; activation, % at 8.5 µM; recombinant procaspase-3 D3A, Ac-DEVD-pNA absorbance 405 nm; 330,000 compounds, 0.11% hits;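 active means activation above the mean of all tested compounds plus 3 SD, cut at about 21% in these data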
Target sequence (P42574 whole entry D9A/D28A/D175A): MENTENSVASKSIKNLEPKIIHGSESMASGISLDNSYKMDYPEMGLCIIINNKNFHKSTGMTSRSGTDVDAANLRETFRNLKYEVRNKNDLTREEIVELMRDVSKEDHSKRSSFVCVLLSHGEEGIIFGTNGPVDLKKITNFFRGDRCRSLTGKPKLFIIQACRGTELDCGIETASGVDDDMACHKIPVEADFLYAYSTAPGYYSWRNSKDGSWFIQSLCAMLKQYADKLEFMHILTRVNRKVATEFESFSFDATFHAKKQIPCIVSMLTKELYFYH
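Assay system: Procaspase-3 D3A mutant, all three cleavage aspartates alanine. Buffer or medium: Zinc-free HEPES saline buffer with Triton X-100. Times: 1 h compound preincubation, 2 h substrate hydrolysis at 25 °C. Measured by: 405 nm absorbance of p-nitroaniline, reads at 0 and 120 min. Read-out basis: percent activation relative to control range. Replicates: singlicate.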
LYPLA2 inh = blocks human lysophospholipase 2, a PME1 counter-screen; inhibition, % at 5.9 µM; AID 2177; 320,000 compounds, 0.38% hits; recombinant LYPLA2, FP-Rh probe fluorescence polarization;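 active means inhibition above the screen-wide mean plus 3 SD, limit set per campaign, cut at about 26% in these data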
Target sequence (O95372 whole entry, looked up): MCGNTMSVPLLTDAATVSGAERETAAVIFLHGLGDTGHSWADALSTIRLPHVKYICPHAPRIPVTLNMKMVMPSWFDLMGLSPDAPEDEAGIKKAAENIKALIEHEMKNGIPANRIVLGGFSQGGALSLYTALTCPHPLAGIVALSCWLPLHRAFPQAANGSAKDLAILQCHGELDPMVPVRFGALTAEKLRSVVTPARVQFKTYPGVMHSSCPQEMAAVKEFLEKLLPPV
LYPLA2 confirm = counter-screen for PME1 inhibitors: confirmation of human LYPLA2 inhibitors; shares compounds with LYPLA2 inh; recombinant LYPLA2, FP-Rh probe fluorescence polarization; inhibition, % at 5.9 µM; 1,100 compounds, 72% hits; AID 2232;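 active means mean inhibition across replicates above the hit cutoff set in the primary screen, cut at about 26% in these data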;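 further: blocked labeling of the enzyme by serine hydrolase FP-Rh probe lowers polarization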
LYPLA2 gel ABPP = LYPLA2 (human) inhibition, late stage results; shares compounds with LYPLA2 inh; rhLYPLA2 in mouse brain proteome, gel ABPP FP-Rh; inhibition, % at 20 µM; 150 compounds, 30% hits; AID 652029;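 active means inhibition of LYPLA2 enzyme probe labeling above about 50%, limit read from the data; inactive means inhibition below that limit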;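 further: loss of FP-Rh probe labeling of the LYPLA2 gel band measured as band density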
Each line names hits and unclear results; the compound was inactive in the other large screens (follow-up assays come after a bar, where shown).

Cc1c(NC(=O)c2ccccc2NC(=O)c2ccccc2)cccc1C(=O)O	none
Fc1cccc(-c2cc3nc4c(c(N5CCC6(CC5)OCCO6)n3n2)CCCC4)c1	none
O=C(O)CSc1cc(NS(=O)(=O)c2ccc(Cl)cc2)c2ccccc2c1O	LYPLA2 inh 28.1 | LYPLA2 confirm inactive
O=[N+]([O-])c1ccc(N2CCN(c3ccc([N+](=O)[O-])cc3CO)CC2)c(CO)c1	LYPLA2 inh 27.1 | LYPLA2 confirm 30.2
O=C(/C=C/c1ccco1)N1CCN(C/C=C/c2ccccc2)CC1	LYPLA2 inh 27.0 | LYPLA2 confirm inactive
Cc1cc(C)c(S(=O)(=O)Nc2cc(SCC(=O)O)c(O)c3ccccc23)cc1C	LYPLA2 inh 29.7 | LYPLA2 confirm inactive
CC(=O)c1ccc(N2CCN(C(=O)/C=C/c3ccc4ccccc4n3)CC2)cc1	LYPLA2 inh 32.6 | LYPLA2 confirm 39.2
COC(=O)c1c(O)cc(=O)n2c1CCCCC2	none
O=C1/C(=C\c2cccs2)SC(=S)N1C1CCS(=O)(=O)C1 (stereo not given)	none
N#C/C(=C\N1CCN(Cc2ccc3c(c2)OCO3)CC1)c1nc2ccccc2s1	LYPLA2 inh 49.7 | LYPLA2 confirm 52.5 | LYPLA2 gel ABPP inactive
COc1cc(/C=C(/C#N)c2nc3ccccc3[nH]2)ccc1OC(=O)c1ccco1	PREPL inh 83.2
O=c1oc(-c2ccco2)nc2sc3c(c12)CCCC3	PREPL inh 72.4
CCn1c(=O)c(C(=O)CN2CCN(Cc3ccc4c(c3)OCO4)CC2)c(N)n(Cc2ccccc2)c1=O	LYPLA2 inh 26.3 | LYPLA2 confirm inactive
Cc1cc(C)c(S(=O)(=O)Nc2ccc(O)cc2)cc1C	none
CCNC(=S)N/N=C1\C(=O)c2cccc3cccc1c23	none
CN1c2ccccc2N(C)C1(C)c1ccccc1	none
CC(Oc1cccc(F)c1)C(=O)Nc1ccc(N2CCOCC2)cc1 (stereo not given)	none
Cc1ccc(C(=O)N2CCN(c3ccccc3O)CC2)cc1S(=O)(=O)N1CCCCC1	none
COCCn1c(C)cc(C(=O)CSc2nc3ccccc3c(=O)n2Cc2ccco2)c1C	none
c1ccc(Nc2nc(NCC3CCCO3)c3ccccc3n2)cc1 (stereo not given)	none
Cc1cc(C)cc(OCC(O)CN2CCN(Cc3ccc4c(c3)OCO4)CC2)c1 (stereo not given)	none
C=CCOC(=O)C1=C(C)NC(=S)NC1/C=C/c1ccccc1 (stereo not given)	none
O=C(CN1CCN(C/C=C/c2ccccc2)CC1)Nc1cc([N+](=O)[O-])ccc1Cl	LYPLA1 inh 21.7, PREPL inh 48.6, LYPLA2 inh 30.9 | LYPLA2 confirm 28.5
O=Cc1cn(CC(=O)N2CCCCC2)c2ccccc12	none
O=C(Nc1ccc(Nc2ccncc2)cc1)c1ccc(Nc2ccnc3ccc([N+](=O)[O-])cc23)cc1[N+](=O)[O-]	LYPLA2 inh 27.4 | LYPLA2 confirm inactive
CC(=O)c1ccc(N2CCN(c3ccnc4cc(Cl)ccc34)CC2)cc1	LYPLA2 inh 35.8 | LYPLA2 confirm 26.9
COc1ccc(S(=O)(=O)Nc2cc(SCC(=O)O)c(O)c3ccccc23)cc1	LYPLA2 inh 28.0 | LYPLA2 confirm 27.7
Cc1occc1C(=O)NCc1ccccn1	none
O=[N+]([O-])c1ccc(C(O)CN2CCN(C/C=C/c3ccccc3)CC2)cc1 (stereo not given)	LYPLA2 inh 62.2 | LYPLA2 confirm 54.1 | LYPLA2 gel ABPP inactive
COC(=O)C1=C(NC(=O)COc2ccc(Cl)cc2Cl)CCS1	none
Cc1ccc(NC(=S)c2ccccc2)cc1	none
